Structures are written as SMILES. The source made the active and inactive calls. No cut-off for these calls is given here.

Data set [1] concerns the target T1, Sodium- and chloride-dependent glycine transporter 1 (Rattus norvegicus) (UniProt P28572).
T1 sequence (whole entry): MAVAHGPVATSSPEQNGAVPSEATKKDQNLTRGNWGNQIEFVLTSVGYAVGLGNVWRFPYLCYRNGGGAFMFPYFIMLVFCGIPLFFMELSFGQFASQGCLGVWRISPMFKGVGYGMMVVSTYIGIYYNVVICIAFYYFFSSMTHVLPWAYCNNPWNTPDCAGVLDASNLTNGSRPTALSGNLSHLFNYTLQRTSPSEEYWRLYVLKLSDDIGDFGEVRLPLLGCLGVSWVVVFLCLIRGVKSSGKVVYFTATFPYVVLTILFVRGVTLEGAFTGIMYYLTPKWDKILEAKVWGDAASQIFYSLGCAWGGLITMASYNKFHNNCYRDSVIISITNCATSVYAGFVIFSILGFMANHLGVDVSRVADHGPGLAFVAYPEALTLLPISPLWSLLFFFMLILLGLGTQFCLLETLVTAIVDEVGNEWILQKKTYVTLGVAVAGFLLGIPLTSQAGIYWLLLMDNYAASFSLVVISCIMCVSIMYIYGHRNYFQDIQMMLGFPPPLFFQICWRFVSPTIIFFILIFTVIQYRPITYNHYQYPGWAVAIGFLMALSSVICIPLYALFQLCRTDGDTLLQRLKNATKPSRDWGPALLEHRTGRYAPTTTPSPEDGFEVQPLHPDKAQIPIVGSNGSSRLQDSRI
Description: Binding affinity to GlyT1 in rat brain corpus callosum at 0.03 to 0.04 nM preincubated for 20 mins in binding buffer before compound addition measured after 30 mins by autoradiography in presence of 0.01 mM GlyT2 inhibitor ORG25543 relative to control. Format: tissue-based. To be noted: tested as the 125I-labelled form. The method in brief: (§1)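 Rat brain sagittal sections (20 µm) preincubated 20 min at 25 °C in Tris-HCl buffer pH 7.5 (NaCl, KCl, MgCl2, CaCl2), then 30 min at 25 °C with [125I] tracer (100 kBq, 0.03–0.04 nM) plus competitor (10 µM; glycine 1 or 10 mM). Cold washes, imaging plate 3 days, ROI PSL minus background per mm². % control from ≥triplicate slices, three rats.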

In data set [2] the test system is Mus musculus. Description: In vivo binding affinity to GlyT1 in ddY mouse brain midbrain at 33.3 kBq, iv after 30 mins in presence of SSR504734 2 mg/kg, iv administered 15 mins prior to compound administration relative to control. Format: functional, organism-based. More on the design: dose 2 mg/kg. To be noted: tested as the 125I-labelled form.
Data set [3] concerns the target T1, Sodium- and chloride-dependent glycine transporter 1 (Rattus norvegicus). As to the kind of experiment: Binding affinity to GlyT1 in rat brain striatum at 0.03 to 0.04 nM preincubated for 20 mins in binding buffer before compound addition measured after 30 mins by autoradiography in presence of 0.01 mM GlyT1 inhibitor SSR504734 relative to control. It is filed as tissue-based. To be noted: tested as the 125I-labelled form.

For data set [4] the target is unchanged. Description: Binding affinity to GlyT1 in rat brain corpus callosum at 0.03 to 0.04 nM preincubated for 20 mins in binding buffer before compound addition measured after 30 mins by autoradiography in presence of 0.01 mM GlyT1 inhibitor HPCP relative to control. To be noted: tested as the 125I-labelled form. Format: tissue-based. The method, boiled down:
as §1

Data set [5] has the same target. Description: Binding affinity to GlyT1 in rat brain corpus callosum at 0.03 to 0.04 nM preincubated for 20 mins in binding buffer before compound addition measured after 30 mins by autoradiography in presence of 1 mM GlyT1 substrate glycine relative to control. To be noted: tested as the 125I-labelled form. It is filed as tissue-based. The method, boiled down: as §1

Data set [6] has as its system Mus musculus. Description: In vivo binding affinity to GlyT1 in ddY mouse brain midbrain at 200 kBq, iv after 60 mins by autoradiography relative to control. Format: functional, organism-based. To be noted: tested as the 125I-labelled form.
The subject of data set [7] is Mus musculus. As to the kind of experiment: In vivo binding affinity to GlyT1 in ddY mouse brain midbrain at 33.3 kBq, iv after 60 mins in presence of SSR504734 2 mg/kg, iv administered 15 mins prior to compound administration relative to control. Format: functional, organism-based. Further details: dose 2 mg/kg. To be noted: tested as the 125I-labelled form.
Data set [8] addresses T1, Sodium- and chloride-dependent glycine transporter 1 (Rattus norvegicus). As to the kind of experiment: Binding affinity to GlyT1 in rat brain cerebellar gray matter at 0.03 to 0.04 nM preincubated for 20 mins in binding buffer before compound addition measured after 30 mins by autoradiography relative to control. Format: tissue-based. To be noted: tested as the 125I-labelled form.

Data set [9] has the same target. As to the kind of experiment: Binding affinity to GlyT1 in rat brain cerebral cortex at 0.03 to 0.04 nM preincubated for 20 mins in binding buffer before compound addition measured after 30 mins by autoradiography in presence of 0.01 mM GlyT1 inhibitor SSR504734 relative to control. It is filed as tissue-based. To be noted: tested as the 125I-labelled form. The method, boiled down: as §1

Data set [10] has as its system Mus musculus. As to the kind of experiment: In vivo binding affinity to GlyT1 in ddY mouse brain hippocampus at 33.3 kBq, iv after 30 mins in presence of N-Me-SSR504734 2 mg/kg, iv administered 15 mins prior to compound administration relative to control. Format: functional, organism-based. Further details: dose 2 mg/kg. To be noted: tested as the 125I-labelled form. The method in brief:
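Blocking study in male ddY mice (6 weeks, 30–35 g). The blocker (2 mg/kg in 30% DMSO/saline) was injected i.v. 15 min before about 33.3 kBq [125I]tracer i.v.; mice were killed at 30 or 60 min. Brains were divided into cortex, corpus callosum, hippocampus, thalamus, midbrain, medulla and cerebellum, weighed and gamma-counted as % dose/g. Values are mean ± SD, n = 5–6, compared to control by Kruskal–Wallis with Dunn's post-test.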

Data set [11] concerns Mus musculus. As to the kind of experiment: In vivo binding affinity to GlyT1 in ddY mouse brain striatum at 33.3 kBq, iv after 60 mins in presence of N-Me-SSR504734 2 mg/kg, iv administered 15 mins prior to compound administration relative to control. More on the design: dose 2 mg/kg. Format: functional, organism-based. To be noted: tested as the 125I-labelled form.
In data set [12] the target is T1, Sodium- and chloride-dependent glycine transporter 1 (Rattus norvegicus). As to the kind of experiment: Binding affinity to GlyT1 in rat brain cerebral cortex at 0.03 to 0.04 nM preincubated for 20 mins in binding buffer before compound addition measured after 30 mins by autoradiography in presence of 0.01 mM GlyT2 inhibitor ORG25543 relative to control. Format: tissue-based. To be noted: tested as the 125I-labelled form. The method, boiled down: as §1

Data set [13] has as its system Nucleic Acid. Description: Ratio of drug level in brain to blood in ddY mouse at 11.1 kBq, iv after 180 min by gamma counting. To be noted: 3 h. It is filed as ADME, organism-based.
For data set [14], the system named is Pancreas. Description: Drug uptake in ddY mouse pancreas at 11.1 kBq, iv after 60 min by gamma counting. Format: ADME, organism-based. To be noted: in vivo, 1 h. The method, boiled down: (§2)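 Male ddY mice (6 weeks, 30–35 g) were given about 11.1 kBq of [125I]tracer in 0.1 mL i.v. via the tail vein. At each time point the animals were killed and organs dissected, weighed and gamma-counted. Uptake is expressed as % injected dose per gram of tissue, mean ± SD, n = 5–6.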

The test system of data set [15] is Stomach. As to the kind of experiment: Drug uptake in ddY mouse stomach at 11.1 kBq, iv after 15 min by gamma counting. Format: ADME, organism-based. To be noted: in vivo. The method, boiled down:
as §2

The test system of data set [16] is Liver. Description: Drug uptake in ddY mouse liver at 11.1 kBq, iv after 15 min by gamma counting. It is filed as ADME, organism-based. To be noted: in vivo. The method, boiled down:
as §2

Data set [17] has as its system Pancreas. Description: Drug uptake in ddY mouse pancreas at 11.1 kBq, iv after 180 min by gamma counting. To be noted: in vivo, 3 h. It is filed as ADME, organism-based. The method in brief:
as §2

For `CN1CCCC[C@H]1[C@@H](NC(=O)c1cccc(C(F)(F)F)c1I)c1ccccc1`, the Activity in data set [1] is 98.2%; in data set [3], 50.2%; in data set [4] it was 19.7%; in data set [5], 94.1%; in [9], 29.3%; in [12], 95.1%. The result in data set [2], in data set [7] and in data set [8] was inactive. Moreover, the result in [6], in data set [10] and in data set [11] was Active.
`CN1CCCC[C@H]1[C@@H](NC(=O)c1cccc(C(F)(F)F)c1[125I])c1ccccc1`: the Ratio in data set [13] is recorded as 0.85. In addition, the Drug uptake in data set [14] amounted to 9.51 % ID/g; in [15], 5.22 % ID/g; in data set [16] it was 11.51 % ID/g; in [17], 4.84 % ID/g.

(Values after ChEMBL document CHEMBL1938298, “Synthesis and characterization of [¹²⁵I]2-iodo N-[(S)-{(S)-1-methylpiperidin-2-yl}(phenyl)methyl]3-trifluoromethyl-benzamide as novel imaging probe for glycine transporter 1” (Bioorg Med Chem, 2011).)
